Common to all, as to format: functional
Experiment [1] relates to Escherichia coli. Briefly: Antibacterial activity against Escherichia coli DH5alpha assessed as growth inhibition at 100 ug/ml after 16 hrs by spectrophotometric method. The settings on record: DH5[alpha], read-out: GI. In a few lines:
(§1)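 Growth inhibition read as OD600 on 300 µL culture samples, with untreated control cultures taken as maximum growth. Percent inhibition = (OD600 control − OD600 treated) × 100 / OD600 control. Parent antibiotics and their conjugates were run in parallel at three concentrations per compound, in biological duplicate.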

The test system of experiment [2] is Staphylococcus aureus. Briefly: Antibacterial activity against Staphylococcus aureus RN4220 assessed as growth inhibition at 75 ug/ml after 16 hrs by spectrophotometric analysis. The settings on record: RN4220, 16 h, read-out: GI. In outline:
as §1

The test system of experiment [3] is Staphylococcus aureus. Nature of the experiment: Antibacterial activity against Staphylococcus aureus RN4220 assessed as growth inhibition at 150 ug/ml after 16 hrs by spectrophotometric analysis. The settings on record: RN4220, 16 h, read-out: GI. In outline:
as §1

Experiment [4] concerns Escherichia coli. Briefly: Antibacterial activity against Escherichia coli DH5alpha assessed as growth inhibition at 50 ug/ml after 16 hrs by spectrophotometric method. To be noted: DH5[alpha], read-out: GI. In a few lines:
as §1

The test system of experiment [5] is Escherichia coli. Nature of the experiment: Antibacterial activity against Escherichia coli DH5alpha assessed as growth inhibition at 75 ug/ml after 16 hrs by spectrophotometric method. The settings on record: DH5[alpha], read-out: GI. In a few lines: as §1
Experiment [6] has as its system Staphylococcus aureus. Briefly: Antibacterial activity against Staphylococcus aureus RN4220 assessed as growth inhibition at 300 ug/ml after 16 hrs by spectrophotometric analysis. To be noted: RN4220, 16 h, read-out: GI. In outline:
as §1

For experiment [7], the system named is Staphylococcus aureus. Briefly: Antibacterial activity against Staphylococcus aureus RN4220 assessed as growth inhibition at 50 ug/ml after 16 hrs by spectrophotometric analysis. The settings on record: RN4220, 16 h, read-out: GI. In a few lines: as §1
Experiment [8] concerns Staphylococcus aureus. Nature of the experiment: Antibacterial activity against Staphylococcus aureus RN4220 assessed as growth inhibition at 100 ug/ml after 16 hrs by spectrophotometric analysis. The settings on record: RN4220, 16 h, read-out: GI. In a few lines: as §1
Experiment [9] relates to Staphylococcus aureus. Briefly: Antibacterial activity against Staphylococcus aureus RN4220 assessed as growth inhibition at 200 ug/ml after 16 hrs by spectrophotometric analysis. The settings on record: RN4220, 16 h, read-out: GI. In a few lines: as §1
The test system of experiment [10] is Bacillus subtilis. Nature of the experiment: Antibacterial activity against Bacillus subtilis 168 assessed as growth inhibition at 10 ug/ml after 16 hrs by spectrophotometric analysis. To be noted: subsp. subtilis str. 168, 16 h, read-out: GI. In a few lines: as §1
The subject of experiment [11] is Escherichia coli. Nature of the experiment: Antibacterial activity against Escherichia coli DH5alpha assessed as growth inhibition at 5 ug/ml after 16 hrs by spectrophotometric method. To be noted: DH5[alpha], read-out: GI. In a few lines:
as §1

The test system of experiment [12] is Bacillus subtilis. Briefly: Antibacterial activity against Bacillus subtilis 168 assessed as growth inhibition at 20 ug/ml after 16 hrs by spectrophotometric analysis. To be noted: subsp. subtilis str. 168, 16 h, read-out: GI. In a few lines:
as §1

Experiment [13] has as its system Escherichia coli. Briefly: Antibacterial activity against Escherichia coli DH5alpha assessed as growth inhibition at 2.5 ug/ml after 16 hrs by spectrophotometric method. The settings on record: DH5[alpha], read-out: GI. In a few lines:
as §1

Experiment [14] deals with Bacillus subtilis. Nature of the experiment: Antibacterial activity against Bacillus subtilis 168 assessed as growth inhibition at 40 ug/ml after 16 hrs by spectrophotometric analysis. To be noted: subsp. subtilis str. 168, 16 h, read-out: GI. In a few lines: as §1
Experiment [15] has as its system Escherichia coli. Nature of the experiment: Antibacterial activity against Escherichia coli DH5alpha assessed as growth inhibition at 10 ug/ml after 16 hrs by spectrophotometric method. The settings on record: DH5[alpha], read-out: GI. In a few lines: as §1
In experiment [16] the test system is Staphylococcus aureus. Briefly: Antibacterial activity against Staphylococcus aureus RN4220 assessed as growth inhibition at 30 ug/ml after 16 hrs by spectrophotometric analysis. The settings on record: RN4220, 16 h, read-out: GI. In a few lines:
as §1

For experiment [17], the system named is Staphylococcus aureus. Briefly: Antibacterial activity against Staphylococcus aureus RN4220 assessed as growth inhibition at 15 ug/ml after 16 hrs by spectrophotometric analysis. The settings on record: RN4220, 16 h, read-out: GI. In outline: as §1
For experiment [18], the system named is Escherichia coli. Briefly: Antibacterial activity against Escherichia coli DH5alpha assessed as growth inhibition at 3 ug/ml after 16 hrs by spectrophotometric method. The settings on record: DH5[alpha], read-out: GI. In a few lines: as §1
Experiment [19] has as its system Pseudomonas aeruginosa. Briefly: Antibacterial activity against Pseudomonas aeruginosa PAO1 assessed as growth inhibition at 40 ug/ml after 16 hrs by spectrophotometric analysis. The settings on record: PAO1, 16 h, read-out: GI. In a few lines:
as §1

For experiment [20], the system named is Staphylococcus aureus. Briefly: Antibacterial activity against Staphylococcus aureus RN4220 assessed as growth inhibition at 60 ug/ml after 16 hrs by spectrophotometric analysis. To be noted: RN4220, 16 h, read-out: GI. In outline: as §1
The test system of experiment [21] is Escherichia coli. Nature of the experiment: Antibacterial activity against Escherichia coli DH5alpha assessed as growth inhibition at 1.5 ug/ml after 16 hrs by spectrophotometric method. The settings on record: DH5[alpha], read-out: GI. In outline: as §1
For experiment [22], the system named is Escherichia coli. Briefly: Antibacterial activity against Escherichia coli DH5alpha assessed as growth inhibition at 0.75 ug/ml after 16 hrs by spectrophotometric method. To be noted: DH5[alpha], read-out: GI. In outline:
as §1

In experiment [23] the test system is Bacillus subtilis. Briefly: Antibacterial activity against Bacillus subtilis 168 assessed as growth inhibition at 5 ug/ml after 16 hrs by spectrophotometric analysis. The settings on record: subsp. subtilis str. 168, 16 h, read-out: GI. In a few lines:
as §1

The subject of experiment [24] is Pseudomonas aeruginosa. Briefly: Antibacterial activity against Pseudomonas aeruginosa PAO1 assessed as growth inhibition at 10 ug/ml after 16 hrs by spectrophotometric analysis. The settings on record: PAO1, 16 h, read-out: GI. In outline: as §1
Experiment [25] has as its system Pseudomonas aeruginosa. Briefly: Antibacterial activity against Pseudomonas aeruginosa PAO1 assessed as growth inhibition at 20 ug/ml after 16 hrs by spectrophotometric analysis. The settings on record: PAO1, 16 h, read-out: GI. In outline: as §1

The structures appear in SMILES notation.

`Cc1ncc([N+](=O)[O-])n1CCO` [METRONIDAZOLE]: in experiment [1], the inhibition of growth at 100 µg/mL was determined as 15%. The results for the inhibition of growth at 75 µg/mL in experiment [2] and in [5] were -14.3% and 8.2%, respectively. Besides, the inhibition of growth at 150 µg/mL in [3] was -9.9%. Besides, in [4], the inhibition of growth at 50 µg/mL is 6.64%. The inhibition of growth at 300 µg/mL in [6] turned out to be 16.4%.
On to `CCn1cc(C(=O)O)c(=O)c2cnc(N3CCNCC3)nc21` [PIPEMIDIC ACID], for which, in experiment [7], the inhibition of growth at 50 µg/mL was found to be 26.2%. Besides, the inhibition of growth at 100 µg/mL in [8] is 44.4%. Moreover, the inhibition of growth at 200 µg/mL in experiment [9] stood at 61.8%. Also, the results for the inhibition of growth at 10 µg/mL in [10] and in experiment [15] were 18.2% and 7.89%, respectively. In addition, the inhibition of growth at 5 µg/mL in [11] was -9.68%. Further, in experiment [12], the inhibition of growth at 20 µg/mL came out at 26%. Also, the inhibition of growth at 2.5 µg/mL in [13] is -13%. In experiment [14], the inhibition of growth at 40 µg/mL was found to be 79.8%.
As to `CCn1cc(C(=O)O)c(=O)c2cc(F)c(N3CCN(C(=O)[C@H](Cc4ccccc4)NC(=O)OCc4ccccc4)CC3)cc21`, the inhibition of growth at 30 µg/mL in experiment [16] is 89.6%. Besides, the inhibition of growth at 15 µg/mL in experiment [17] was 12%. Besides, in [18], the inhibition of growth at 3 µg/mL worked out at 0.54%. Also, the inhibition of growth at 10 µg/mL in [10] was 61.1%; in experiment [24] it was -28%. The inhibition of growth at 40 µg/mL in [19] is 5.69%. In experiment [20], the inhibition of growth at 60 µg/mL is 92.7%. Further, the inhibition of growth at 20 µg/mL in experiment [12] was 90.1%; in experiment [25], -18.6%. The inhibition of growth at 1.5 µg/mL in experiment [21] worked out at 3.79%. Moreover, the inhibition of growth at 0.75 µg/mL in experiment [22] is -0.95%. The inhibition of growth at 5 µg/mL in experiment [23] is 49.1%.
For the molecule `Cc1ncc([N+](=O)[O-])n1CCOC(=O)[C@@H](NC(=O)OCc1ccccc1)C(C)C`, the inhibition of growth at 100 µg/mL in [1] was 4.47%. Further, the inhibition of growth at 75 µg/mL is -7.76% in [2] and 3.26% in experiment [5]. The inhibition of growth at 150 µg/mL in [3] is -7.76%. Besides, in experiment [4], the inhibition of growth at 50 µg/mL was 3.28%. Moreover, in experiment [6], the inhibition of growth at 300 µg/mL amounted to 13.7%.
Consider `CCn1cc(C(=O)O)c(=O)c2cc(F)c(N3CCN(C(=O)C(C)NC(=O)OCc4ccccc4)CC3)cc21` (stereo not given), for which, in [16], the inhibition of growth at 30 µg/mL came to 77.9%. Moreover, the inhibition of growth at 15 µg/mL in experiment [17] worked out at 51.5%. Besides, the inhibition of growth at 3 µg/mL in [18] worked out at 0.77%. Also, the inhibition of growth at 10 µg/mL was 91.4% in experiment [10] and -25.7% in experiment [24]. Further, the inhibition of growth at 40 µg/mL in experiment [19] is 25.8%. Also, the inhibition of growth at 60 µg/mL in experiment [20] came to 86.1%. The inhibition of growth at 20 µg/mL in experiment [12] is 90.3%; in [25], -19.8%. The inhibition of growth at 1.5 µg/mL in experiment [21] turned out to be 1.25%. Moreover, the inhibition of growth at 0.75 µg/mL in [22] was -4.73%. Further, the inhibition of growth at 5 µg/mL in [23] turned out to be 92.3%.
For the molecule `Cc1ncc([N+](=O)[O-])n1CCOC(=O)[C@H](CCCCNC(=O)OCc1ccccc1)NC(=O)OCc1ccccc1`, the inhibition of growth at 100 µg/mL in experiment [1] was 70%. Moreover, the inhibition of growth at 75 µg/mL in experiment [2] was -2.96%; in experiment [5], 62.5%. Further, the inhibition of growth at 150 µg/mL in [3] came out at 22.3%. Besides, the inhibition of growth at 50 µg/mL in experiment [4] turned out to be 51.9%. For the same molecule, the inhibition of growth at 300 µg/mL in [6] is 68%.
Turning to `CCn1cc(C(=O)O)c(=O)c2cnc(N3CCN(C(=O)[C@H](CCCCNC(=O)OCc4ccccc4)NC(=O)OCc4ccccc4)CC3)nc21`, the inhibition of growth at 50 µg/mL in experiment [7] is -20.2%. The inhibition of growth at 100 µg/mL in experiment [8] amounted to 28.2%. Further, the inhibition of growth at 200 µg/mL in experiment [9] is 52.4%. The figures for the inhibition of growth at 10 µg/mL in experiment [10] and in [15] were -7.86% and -6.9%, respectively. Besides, the inhibition of growth at 5 µg/mL in [11] is -9.63%. In experiment [12], the inhibition of growth at 20 µg/mL is -4.87%. For the same molecule, the inhibition of growth at 2.5 µg/mL in experiment [13] is -13.2%. The inhibition of growth at 40 µg/mL in [14] is 89.9%.

Source of the values: ChEMBL document CHEMBL3232791, “Synthesis and antibacterial evaluation of amino acid-antibiotic conjugates” (2014).
